For orientation: Ki means the equilibrium dissociation constant of an inhibitor or competing ligand from its target. Low values mean a stronger hold on the target, high ones a looser hold on the target.

Data on 11 compounds can be found in ChEMBL document CHEMBL1152551, “Synthesis and pharmacological evaluation of novel 1- and 8-substituted-3-furfuryl xanthines as adenosine receptor antagonists” (Bioorg Med Chem, 2009).

Adenosine receptor A2a, sequence (P29274 whole entry): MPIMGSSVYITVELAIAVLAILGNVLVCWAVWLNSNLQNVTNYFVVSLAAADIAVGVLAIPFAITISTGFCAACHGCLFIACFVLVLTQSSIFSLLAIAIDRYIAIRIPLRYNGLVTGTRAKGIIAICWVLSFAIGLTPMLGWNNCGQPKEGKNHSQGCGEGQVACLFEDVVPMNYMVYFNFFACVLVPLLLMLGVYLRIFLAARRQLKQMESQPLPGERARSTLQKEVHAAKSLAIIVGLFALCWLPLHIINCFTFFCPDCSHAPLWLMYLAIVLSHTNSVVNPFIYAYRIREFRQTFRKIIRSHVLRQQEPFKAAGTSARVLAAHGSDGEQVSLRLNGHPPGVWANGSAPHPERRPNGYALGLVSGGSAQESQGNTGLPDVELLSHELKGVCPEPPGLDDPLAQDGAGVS

The target in one assay is T1, Adenosine receptor A3 (Homo sapiens) (UniProt P0DMS8).
T1 sequence (whole entry): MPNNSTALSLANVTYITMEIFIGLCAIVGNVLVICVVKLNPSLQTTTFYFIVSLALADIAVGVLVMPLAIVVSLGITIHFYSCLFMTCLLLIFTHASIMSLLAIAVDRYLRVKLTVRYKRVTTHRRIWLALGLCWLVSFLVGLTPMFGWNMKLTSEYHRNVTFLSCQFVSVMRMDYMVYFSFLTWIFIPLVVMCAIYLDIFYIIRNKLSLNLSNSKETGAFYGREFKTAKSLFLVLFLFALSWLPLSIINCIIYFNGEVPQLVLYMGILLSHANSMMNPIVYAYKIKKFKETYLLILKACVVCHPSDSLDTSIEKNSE
As to the kind of experiment: Displacement of [3H]NECA from human recombinant adenosine A3 receptor expressed in HeLa cells at 1 uM. It counts as cell-based. The gist of the method: (§1)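 Single concentration of 1 µM tested for displacement of specific radioligand binding, given as percentage displacement. Rat A1 in rat cortex membranes with [3H]DPCPX; human A2B in HEK-293 cells with [3H]DPCPX; human A2A in HeLa cells with [3H]ZM241385; human A3 in HeLa cells with [3H]NECA.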
Turning to `C=CCn1c(=O)c2[nH]c(Cc3c(F)cccc3F)nc2n(Cc2ccco2)c1=O`, the Activity is 1%.

Take `COCCn1c(=O)c2[nH]c(Cc3cccs3)nc2n(Cc2ccco2)c1=O`: the Activity was found to be 2%.

As for `CC[S+]([O-])CCn1c(=O)c2[nH]c(Cc3ccccc3)nc2n(Cc2ccco2)c1=O` (centres undefined), the Activity came to 26%.

Turning to `O=c1c2[nH]c(Cc3c(F)cccc3F)nc2n(Cc2ccco2)c(=O)n1CC1CC1`, the Activity is 7%.

With `CCOCCn1c(=O)c2[nH]c(Cc3ccccc3)nc2n(Cc2ccco2)c1=O`, the Activity worked out at 6%.

`CCS(=O)(=O)CCn1c(=O)c2[nH]c(Cc3ccccc3)nc2n(Cc2ccco2)c1=O`: the Activity was determined as 1%.

For `COCCn1c(=O)c2[nH]c(Cc3c(F)cccc3F)nc2n(Cc2ccco2)c1=O`, the Activity amounted to 4%.

Turning to `CCSCCn1c(=O)c2[nH]c(Cc3cccs3)nc2n(Cc2ccco2)c1=O`, the Activity was determined as 13%.

As for `CCCCCn1c(=O)c2[nH]c(Cc3cccs3)nc2n(Cc2ccco2)c1=O`, the Activity is 11%.

On to `COCCn1c(=O)c2[nH]c(Cc3ccccc3)nc2n(Cc2ccco2)c1=O`, for which the Activity came out at 5%.

For `CCSCCn1c(=O)c2[nH]c(Cc3ccco3)nc2n(Cc2ccco2)c1=O`, the Activity stood at 4%.

Another assay deals with T2, Adenosine receptor A2b (Homo sapiens, UniProt P29275).
T2 sequence (P29275 whole entry): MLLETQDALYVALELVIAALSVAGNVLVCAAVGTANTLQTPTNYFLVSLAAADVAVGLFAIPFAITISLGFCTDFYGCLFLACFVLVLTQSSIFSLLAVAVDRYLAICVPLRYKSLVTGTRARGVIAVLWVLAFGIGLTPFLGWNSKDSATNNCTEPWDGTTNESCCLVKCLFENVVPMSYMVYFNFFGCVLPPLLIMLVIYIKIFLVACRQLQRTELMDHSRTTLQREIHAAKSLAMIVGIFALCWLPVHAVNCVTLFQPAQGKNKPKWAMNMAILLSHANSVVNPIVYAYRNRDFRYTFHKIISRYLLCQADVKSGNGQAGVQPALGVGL
As to the kind of experiment: Displacement of [3H]DPCPX from human adenosine A2B receptor expressed in HEK293 cells. It counts as cell-based. The gist of the method:
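Competition binding with radioligand: rat A1 in rat cortex membranes with [3H]DPCPX; human A2B expressed in HEK-293 cells with [3H]DPCPX; human A2A expressed in HeLa cells with [3H]ZM241385. Affinity reported as pKi; compounds not fully displacing specific binding at 1 µM were instead given as displacement percentage. SEM below 10%.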
(In general: Loss of bound radioactivity is the signal in a displacement assay; it reports binding, not function.)
`CCSCCn1c(=O)c2[nH]c(Cc3cccs3)nc2n(Cc2ccco2)c1=O` had a Ki of 275 nM.

Consider `CCSCCn1c(=O)c2[nH]c(Cc3ccco3)nc2n(Cc2ccco2)c1=O`, for which the affinity corresponds to a Ki of 646 nM.

Another assay has as its target T3, Adenosine receptor A1 (Rattus norvegicus) (UniProt P25099).
T3 sequence (whole entry): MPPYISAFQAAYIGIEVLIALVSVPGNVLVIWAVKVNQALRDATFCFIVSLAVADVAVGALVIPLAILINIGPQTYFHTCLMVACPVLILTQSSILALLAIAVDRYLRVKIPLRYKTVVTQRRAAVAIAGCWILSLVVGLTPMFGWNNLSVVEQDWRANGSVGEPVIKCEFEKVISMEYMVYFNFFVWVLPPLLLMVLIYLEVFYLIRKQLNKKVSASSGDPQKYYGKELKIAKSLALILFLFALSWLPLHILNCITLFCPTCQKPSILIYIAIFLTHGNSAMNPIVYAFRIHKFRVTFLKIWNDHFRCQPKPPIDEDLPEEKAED
As to the kind of experiment: Displacement of [3H]DPCPX form adenosine A1 receptor in rat cortex membrane at 1 uM. It counts as cell membranes. Summed up:
as §1
`C=CCn1c(=O)c2[nH]c(Cc3c(F)cccc3F)nc2n(Cc2ccco2)c1=O` gave an Activity of 3%.

In turn, `COCCn1c(=O)c2[nH]c(Cc3cccs3)nc2n(Cc2ccco2)c1=O` displayed an Activity of 17%.

On to `CC[S+]([O-])CCn1c(=O)c2[nH]c(Cc3ccccc3)nc2n(Cc2ccco2)c1=O` (centres undefined), for which the Activity was found to be 1%.

For `O=c1c2[nH]c(Cc3c(F)cccc3F)nc2n(Cc2ccco2)c(=O)n1CC1CC1`, the Activity is 14%.

`CCOCCn1c(=O)c2[nH]c(Cc3ccccc3)nc2n(Cc2ccco2)c1=O` had an Activity of 25%.

On to `CCS(=O)(=O)CCn1c(=O)c2[nH]c(Cc3ccccc3)nc2n(Cc2ccco2)c1=O`, for which the Activity came to 2%.

`COCCn1c(=O)c2[nH]c(Cc3c(F)cccc3F)nc2n(Cc2ccco2)c1=O` returned an Activity of 28%.

Compound `CCSCCn1c(=O)c2[nH]c(Cc3cccs3)nc2n(Cc2ccco2)c1=O` displayed an Activity of 32%.

In turn, `CCCCCn1c(=O)c2[nH]c(Cc3cccs3)nc2n(Cc2ccco2)c1=O` displayed an Activity of 21%.

As to `COCCn1c(=O)c2[nH]c(Cc3ccccc3)nc2n(Cc2ccco2)c1=O`, the Activity came to 27%.

For `CCSCCn1c(=O)c2[nH]c(Cc3ccco3)nc2n(Cc2ccco2)c1=O`, the Activity turned out to be 42%.

The next assay addresses Adenosine receptor A2a (Homo sapiens, UniProt P29274). Put plainly: Displacement of [3H]ZM241385 from human adenosine A2A receptor expressed in HeLa cells at 1 uM by microplate beta scintillation counting. It counts as cell-based. The gist of the method: as §1
Compound `C=CCn1c(=O)c2[nH]c(Cc3c(F)cccc3F)nc2n(Cc2ccco2)c1=O` came in with an Activity of 11%.

As for `COCCn1c(=O)c2[nH]c(Cc3cccs3)nc2n(Cc2ccco2)c1=O`, the Activity is 34%.

Regarding `CC[S+]([O-])CCn1c(=O)c2[nH]c(Cc3ccccc3)nc2n(Cc2ccco2)c1=O` (centres undefined), the Activity was 11%.

In the case of `O=c1c2[nH]c(Cc3c(F)cccc3F)nc2n(Cc2ccco2)c(=O)n1CC1CC1`, the Activity worked out at 6%.

`CCOCCn1c(=O)c2[nH]c(Cc3ccccc3)nc2n(Cc2ccco2)c1=O` returned an Activity of 2%.

`CCS(=O)(=O)CCn1c(=O)c2[nH]c(Cc3ccccc3)nc2n(Cc2ccco2)c1=O` returned an Activity of 1%.

`COCCn1c(=O)c2[nH]c(Cc3c(F)cccc3F)nc2n(Cc2ccco2)c1=O`: the Activity is 23%.

`CCSCCn1c(=O)c2[nH]c(Cc3cccs3)nc2n(Cc2ccco2)c1=O` showed an Activity of 4%.

As for `CCCCCn1c(=O)c2[nH]c(Cc3cccs3)nc2n(Cc2ccco2)c1=O`, the Activity was found to be 10%.

As for `COCCn1c(=O)c2[nH]c(Cc3ccccc3)nc2n(Cc2ccco2)c1=O`, the Activity amounted to 32%.

Compound `CCSCCn1c(=O)c2[nH]c(Cc3ccco3)nc2n(Cc2ccco2)c1=O` registered an Activity of 17%.

In a further assay the target is T4, Adenosine receptor A2b (Homo sapiens) (UniProt P29275).
T4 sequence (whole entry): T2 sequence (P29275 whole entry)
As to the kind of experiment: Displacement of [3H]DPCPX from human adenosine A2B receptor expressed in HEK293 cells at 1 uM. It counts as cell-based. The gist of the method: as §1
Compound `C=CCn1c(=O)c2[nH]c(Cc3c(F)cccc3F)nc2n(Cc2ccco2)c1=O` returned an Activity of 24%.

Consider `COCCn1c(=O)c2[nH]c(Cc3cccs3)nc2n(Cc2ccco2)c1=O`, for which the Activity came to 70%.

Compound `CC[S+]([O-])CCn1c(=O)c2[nH]c(Cc3ccccc3)nc2n(Cc2ccco2)c1=O` (centres undefined) registered an Activity of 9%.

In turn, `O=c1c2[nH]c(Cc3c(F)cccc3F)nc2n(Cc2ccco2)c(=O)n1CC1CC1` returned an Activity of 59%.

Compound `CCOCCn1c(=O)c2[nH]c(Cc3ccccc3)nc2n(Cc2ccco2)c1=O` gave an Activity of 31%.

`CCS(=O)(=O)CCn1c(=O)c2[nH]c(Cc3ccccc3)nc2n(Cc2ccco2)c1=O` showed an Activity of 20%.

As to `COCCn1c(=O)c2[nH]c(Cc3c(F)cccc3F)nc2n(Cc2ccco2)c1=O`, the Activity was 70%.

In the case of `CCCCCn1c(=O)c2[nH]c(Cc3cccs3)nc2n(Cc2ccco2)c1=O`, the Activity is 17%.

In the case of `COCCn1c(=O)c2[nH]c(Cc3ccccc3)nc2n(Cc2ccco2)c1=O`, the Activity came to 65%.
